The text below walks through data of ChEMBL document CHEMBL1125181, “Naphthosultam derivatives: a new class of potent and selective 5-HT2 antagonists” (J Med Chem, 1991).

Each structure is given as a SMILES string.

Format in all cases: cell membranes
The target in test [1] is Serotonin 2 (5-HT2) receptor (Rattus norvegicus, UniProt P30994+P08909+P14842). Kind of test: The concentration required to inhibit [3H]ketanserin binding to 5-hydroxytryptamine 2 receptor in rat brain membranes (in vitro). In short, it runs like this:
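Male Sprague-Dawley rat cortical membranes (0.15 mg/mL protein) in Tris-HCl pH 7.6 with BSA 2 mg/mL. Incubated 15 min at 37 °C with compound and [3H]ketanserin (final 0.4 nM). Nonspecific binding from 10⁻⁶ M methysergide. Filtration and scintillation counting. IC50 by nonlinear regression; mean of at least 2 runs, 6 concentrations in triplicate.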

Test [2] deals with T1, Adrenergic receptor alpha-1 (Rattus norvegicus, UniProt P15823+P23944+P43140).
T1 sequence (P15823 whole entry): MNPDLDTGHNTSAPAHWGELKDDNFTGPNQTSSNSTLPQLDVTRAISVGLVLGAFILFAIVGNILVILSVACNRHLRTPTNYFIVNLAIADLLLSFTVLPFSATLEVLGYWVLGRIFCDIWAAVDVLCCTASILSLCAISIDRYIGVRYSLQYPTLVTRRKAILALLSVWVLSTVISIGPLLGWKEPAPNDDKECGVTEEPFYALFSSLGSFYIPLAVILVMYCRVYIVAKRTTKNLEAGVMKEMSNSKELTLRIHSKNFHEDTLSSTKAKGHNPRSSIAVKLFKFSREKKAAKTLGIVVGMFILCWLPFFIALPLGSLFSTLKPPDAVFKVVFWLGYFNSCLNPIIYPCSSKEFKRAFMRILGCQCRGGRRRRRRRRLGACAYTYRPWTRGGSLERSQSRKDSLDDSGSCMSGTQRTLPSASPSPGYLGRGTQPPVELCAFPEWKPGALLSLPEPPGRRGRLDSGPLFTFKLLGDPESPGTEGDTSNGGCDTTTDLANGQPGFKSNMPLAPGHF
T1 sequence (P23944 whole entry): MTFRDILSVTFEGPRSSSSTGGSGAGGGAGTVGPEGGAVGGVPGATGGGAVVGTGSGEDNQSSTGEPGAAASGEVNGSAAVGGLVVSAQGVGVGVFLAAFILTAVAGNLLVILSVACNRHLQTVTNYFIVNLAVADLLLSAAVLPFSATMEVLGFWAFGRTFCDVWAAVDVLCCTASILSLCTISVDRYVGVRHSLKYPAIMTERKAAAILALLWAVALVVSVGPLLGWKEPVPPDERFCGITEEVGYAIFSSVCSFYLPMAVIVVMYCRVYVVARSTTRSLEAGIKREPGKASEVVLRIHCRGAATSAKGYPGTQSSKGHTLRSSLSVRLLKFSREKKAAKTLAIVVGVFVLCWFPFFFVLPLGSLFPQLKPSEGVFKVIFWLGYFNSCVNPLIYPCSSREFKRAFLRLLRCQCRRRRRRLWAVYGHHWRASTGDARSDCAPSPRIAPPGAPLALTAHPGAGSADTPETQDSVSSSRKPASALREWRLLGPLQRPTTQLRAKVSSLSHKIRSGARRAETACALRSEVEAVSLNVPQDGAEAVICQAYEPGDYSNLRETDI
T1 sequence (P43140 whole entry): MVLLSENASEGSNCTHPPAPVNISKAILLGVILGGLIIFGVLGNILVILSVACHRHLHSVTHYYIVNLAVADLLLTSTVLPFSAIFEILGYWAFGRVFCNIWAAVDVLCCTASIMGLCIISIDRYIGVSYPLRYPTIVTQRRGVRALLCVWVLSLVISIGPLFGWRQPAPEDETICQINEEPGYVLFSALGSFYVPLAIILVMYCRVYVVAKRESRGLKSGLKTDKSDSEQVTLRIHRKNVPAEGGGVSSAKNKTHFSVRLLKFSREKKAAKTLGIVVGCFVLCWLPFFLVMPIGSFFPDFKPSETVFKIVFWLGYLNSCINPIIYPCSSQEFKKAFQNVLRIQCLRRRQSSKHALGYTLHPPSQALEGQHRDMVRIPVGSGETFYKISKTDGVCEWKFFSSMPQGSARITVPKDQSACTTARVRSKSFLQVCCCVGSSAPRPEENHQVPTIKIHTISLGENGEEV
Kind of test: The concentration required to inhibit [3H]prazosin binding to Alpha-1 adrenergic receptor in rat brain membranes was measured (in vitro).

The target of test [3] is D(2) dopamine receptor (Rattus norvegicus, UniProt P61169). The test is described as follows: The concentration required to inhibit [3H]spiperone binding to dopamine receptor D2 in rat brain membranes (in vitro). Put shortly: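 Rat striatal membranes (0.05 mg/mL protein) in Tris-HCl with BSA 2 mg/mL, NaCl, cinanserin 10⁻⁶ M and compound. [3H]spiperone (final 0.05 nM) added after 5 min, incubation continued 40 min. Nonspecific binding from 10⁻⁶ M sulpiride. Filtration and scintillation counting.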
Chain of D(2) dopamine receptor (P61169 whole entry): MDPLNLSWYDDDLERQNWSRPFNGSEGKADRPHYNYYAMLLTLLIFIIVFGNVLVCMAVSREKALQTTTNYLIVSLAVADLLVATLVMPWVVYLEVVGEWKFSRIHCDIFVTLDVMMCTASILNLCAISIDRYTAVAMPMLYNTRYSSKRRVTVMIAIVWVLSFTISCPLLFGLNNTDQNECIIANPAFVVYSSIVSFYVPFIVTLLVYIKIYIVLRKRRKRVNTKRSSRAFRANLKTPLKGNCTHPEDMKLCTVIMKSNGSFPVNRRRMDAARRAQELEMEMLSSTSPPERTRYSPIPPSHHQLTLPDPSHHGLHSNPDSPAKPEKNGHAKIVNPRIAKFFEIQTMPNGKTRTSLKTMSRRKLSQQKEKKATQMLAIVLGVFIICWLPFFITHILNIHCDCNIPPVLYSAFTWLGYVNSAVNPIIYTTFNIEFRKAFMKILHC

For the molecule `O=S1(=O)N=C(N2CCN(CCCN3c4cccc5cccc(c45)S3(=O)=O)CC2)c2ccccc21`, the IC50 was 240 nM in test [1], 181 nM in test [2] and greater than 1000 nM in test [3].
Regarding `O=S(=O)(c1ccccc1)N(CCCN1CC=C(c2ccccc2)CC1)c1ccccc1`, the IC50 was determined as 10 nM in test [1], 35 nM in test [2] and 80 nM in test [3].
Regarding `O=S1(=O)c2cccc3cccc(c23)N1CCN1CC=C(c2ccccc2)CC1`, the IC50 in test [1] is 6.3 nM; in test [2], 98 nM; in test [3] it was greater than 100 nM.
Take `CN(CCCN1CC=C(c2ccccc2)CC1)S(=O)(=O)c1cccc2ccccc12`: the IC50 in test [1] is greater than 100 nM.
In the case of `CCOC(=O)c1ccc(N2CCN(CCCN3c4cccc5cccc(c45)S3(=O)=O)CC2)cc1`, the IC50 in test [1] is 200 nM; in test [2], greater than 1000 nM; in test [3] it was greater than 1000 nM.
As for `O=S1(=O)c2cccc3cccc(c23)N1CCCN1CCN(c2ncccn2)CC1`, the IC50 was 32 nM in test [1], greater than 1000 nM in test [2] and greater than 1000 nM in test [3].
In the case of `O=S1(=O)c2cccc3cccc(c23)N1CCCN1CCN(c2ccccn2)CC1`, the figures for the IC50 in test [1], in test [2] and in test [3] were 6.3 nM, 269 nM and greater than 1000 nM, respectively.
For `O=S1(=O)c2cccc3cccc(c23)N1CCCN1CCN(c2cccc(F)c2)CC1` the same measures were 18 nM, 688 nM and greater than 1000 nM.
For `O=S1(=O)c2cccc3cccc(c23)N1CCCN1CCN(c2noc3ccccc23)CC1` the same measures were 2.3 nM, 144 nM and 990 nM.
In the case of `O=S1(=O)c2cccc3cccc(c23)N1CCCN1CCC(c2ccccc2)CC1`, the IC50 is 0.2 nM in test [1], 27 nM in test [2] and 385 nM in test [3].
`O=S1(=O)c2cccc3cccc(c23)N1CCCCN1CC=C(c2ccccc2)CC1`: the IC50 in test [1] was 2.1 nM; in test [2] it was 7.8 nM; in test [3] it was 55 nM.
For `O=C1c2cccc3cccc(c23)N1CCCN1CC=C(c2ccccc2)CC1` the same measures were 9.8 nM, 580 nM and greater than 100 nM.
For the molecule `O=S1(=O)c2cccc3cccc(c23)N1CCCN1CCN(c2ccc(O)cc2)CC1`, the results for the IC50 in test [1], in test [2] and in test [3] were 0.3 nM, 110 nM and 508 nM, respectively.
As for `COc1ccc(N2CCN(CCCN3c4cccc5cccc(c45)S3(=O)=O)CC2)cc1`, the IC50 was 25 nM in test [1], greater than 1000 nM in test [2] and greater than 1000 nM in test [3].
With `CS(=O)(=O)N(CCCN1CC=C(c2ccccc2)CC1)c1cccc2ccccc12`, the IC50 in test [1] came to 5.1 nM; in test [2], 75 nM; in test [3], 275 nM.
For `O=S1(=O)c2cccc3cccc(c23)N1CCCN1CCN(c2nsc3ccccc23)CC1` the same measures were 0.4 nM, 75 nM and 473 nM.
For `O=S1(=O)c2cccc3cccc(c23)N1CCCN1CCC(n2c(O)nc3ccccc32)CC1` the same measures were 7 nM, less than 10 nM and 46 nM.
On to `O=S1(=O)c2cccc3cccc(c23)N1CCCN1CCN(c2ccc(C(F)(F)F)cc2)CC1`, for which the IC50 in test [1] is 275 nM; in test [2] it was greater than 1000 nM; in test [3], greater than 1000 nM.
As to `O=S1(=O)c2cccc3cccc(c23)N1CCN1CCN(c2ccc(F)cc2)CC1`, the IC50 turned out to be 1 nM in test [1] and 64 nM in test [2].
Take `O=S1(=O)c2cccc3cccc(c23)N1CCCN1CCN(c2ccccc2)CC1`: the IC50 in test [1] was 2.6 nM; in test [2] it was 141 nM; in test [3] it was greater than 1000 nM.
With `O=S1(=O)c2cccc3cccc(c23)N1CCCN1CCN(c2ccc(Cl)cc2)CC1`, the IC50 in test [1] was 5 nM; in test [2] it was greater than 1000 nM; in test [3], greater than 1000 nM.
For `O=S1(=O)c2cccc3cccc(c23)N1CCCN1CCN(c2nc3ccccc3s2)CC1`, the figures for the IC50 in test [1], in test [2] and in test [3] were 540 nM, greater than 1000 nM and greater than 1000 nM, respectively.
As to `O=S1(=O)c2ccccc2-c2ccccc2N1CCCN1CC=C(c2ccccc2)CC1`, the IC50 was 10 nM in test [1], 10 nM in test [2] and 110 nM in test [3].
As for `O=S1(=O)c2cccc3cccc(c23)N1CCCN1CCN(c2ccc(Br)cc2)CC1`, the IC50 is 7 nM in test [1], greater than 1000 nM in test [2] and greater than 1000 nM in test [3].
As for `O=S1(=O)c2cccc3cccc(c23)N1CCCN1CC=C(c2ccccc2)CC1`, the IC50 was 1 nM in test [1], 192 nM in test [2] and 1000 nM in test [3].
Regarding `O=S1(=O)c2cccc3cccc(c23)N1CCCN1CCN(c2ccccc2F)CC1`, the IC50 was 3 nM in test [1], 52 nM in test [2] and greater than 1000 nM in test [3].
On to `O=[N+]([O-])c1ccc(N2CCN(CCCN3c4cccc5cccc(c45)S3(=O)=O)CC2)cc1`, for which the half-maximal inhibitory concentration (IC50) is 25 nM in test [1], greater than 1000 nM in test [2] and greater than 1000 nM in test [3].
On to `O=C(c1ccc(F)cc1)C1CCN(CCCN2c3cccc4cccc(c34)S2(=O)=O)CC1`, for which the results for the IC50 in test [1], in test [2] and in test [3] were 0.1 nM, 7.9 nM and 41 nM, respectively.
For `O=S1(=O)c2cccc3cccc(c23)N1CCCN1CCC(=C(c2ccc(F)cc2)c2ccc(F)cc2)CC1` the same measures were 11 nM, 50 nM and 603 nM.
`Cc1ccc(N2CCN(CCCN3c4cccc5cccc(c45)S3(=O)=O)CC2)cc1`: the figures for the IC50 in test [1], in test [2] and in test [3] were 4 nM, 700 nM and greater than 1000 nM, respectively.
